“Also recorded” adds a separate entry of the source. Where a name gives a salt, the structure may show the parent alone.
Tests used:
[1] = Pharmacokinetics in Wistar rats, IV/IP/PO; format: in vivo; details: for Fabs: based on AUC0 ⟶240; for Cmax / Tmax / half-life / k el / AUC: Wistar, rat, plasma, 5 mg/kg
[2] = molecular target: Adrenergic α1B (Homo sapiens, UniProt P35368); experiment: Radioligand competition, adrenergic α1B; format: binding
[3] = molecular target: histamine H2 receptor (Homo sapiens, UniProt P25021); experiment: Radioligand binding competition, histamine H2
[4] = Biodistribution of [3H]AVN-101 in rat organs; format: in vivo, Wistar rats; details: for concentration in Blood / concentration in Brain / concentration in Heart / concentration in Kidneys / concentration in Liver / concentration in Lungs / concentration in Spleen: [3H] label; for accumulation in brain higher than in blood: 4 h
[5] = molecular target: 5-HT7 receptor (Homo sapiens, UniProt P34969); experiment: Radioligand binding competition, 5-HT7
[6] = molecular target: Adrenergic α2A (Homo sapiens, UniProt P08913); experiment: Radioligand competition, adrenergic α2A; format: binding; details: Ki
[7] = test system: BALB/c mice; experiment: Tail suspension test; format: in vivo; details: AVN-101 0.05 mg/kg IP once daily for 4 days
Method in brief: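 Test compound dissolved in saline, injected IP into BALB/c mice once daily for 4 days, last injection 5 min before tail suspension; vehicle (saline) controls; fluoxetine and desipramine 15 mg/kg IP as positive controls, last dose 30 min before test. Immobility measured; at least 8 animals per group; Student t-test.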

[8] = test system: BALB/c mice; experiment: Open Field test; format: in vivo; details: IP; Lorazepam 0.05 mg/kg, AVN-101 0.2 mg/kg
Method in brief: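 Male BALB/c mice received lorazepam 30 min or test compound 5 min before testing; controls received saline, with at least 8 per group. Time in the central zone was recorded during a 10-min exploration. Comparison with the control group used ANOVA with Fisher LSD.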

[9] = test system: Wistar rats; experiment: 30 days toxicity, rats; format: in vivo; details: 0.5, 5 and 25 mg/kg PO daily
Method in brief: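 Wistar rats were randomised to vehicle, 0.5, 5 or 25 mg/kg, with 10 males and 10 females per group. Read-outs were body weight, plasma biochemistry markers, and macro- and microscopic observations.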

[10] = molecular target: histamine H3 receptor (Homo sapiens, UniProt Q9Y5N1); experiment: Radioligand binding competition, histamine H3
[11] = Brain/plasma/CSF distribution in Sprague Dawley rats; format: in vivo
[12] = molecular target: hERG channel (Homo sapiens, UniProt Q12809); experiment: Target panel binding, hERG channel
[13] = molecular target: dopamine transporter (Homo sapiens, UniProt Q01959); experiment: Target panel binding, dopamine transporter
[14] = test system: male BALB/c mice; experiment: Elevated Plus-Maze; format: in vivo; details: IP; Buspirone 5 mg/kg; M2 0.05, 0.5, 1.0, 5.0 mg/kg
Method in brief: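 Elevated plus-maze in mice. Read-outs were open/closed arm time ratio, open/closed visit ratio, defecations and total visits. Each treated group was compared with the placebo group by Student t-test.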

[15] = molecular target: CYP3A4 (Homo sapiens, UniProt P08684); experiment: Metabolism by recombinant CYP3A4; format: in vitro ADME
[16] = Phase I pharmacokinetics, single PO dose; format: in vivo, human; details: human, blood, po
[17] = test system: guinea pigs; experiment: Q-T interval, guinea pigs; format: in vivo; details: 10 mg/kg IP
[18] = Sprague Dawley, rat, CSF, iv, 2 mg/kg
[19] = Sprague Dawley, rat, brain, iv, 2 mg/kg
[20] = Sprague Dawley, rat, plasma, iv, 2 mg/kg

Sequence of 5-HT7 receptor (P34969 whole entry): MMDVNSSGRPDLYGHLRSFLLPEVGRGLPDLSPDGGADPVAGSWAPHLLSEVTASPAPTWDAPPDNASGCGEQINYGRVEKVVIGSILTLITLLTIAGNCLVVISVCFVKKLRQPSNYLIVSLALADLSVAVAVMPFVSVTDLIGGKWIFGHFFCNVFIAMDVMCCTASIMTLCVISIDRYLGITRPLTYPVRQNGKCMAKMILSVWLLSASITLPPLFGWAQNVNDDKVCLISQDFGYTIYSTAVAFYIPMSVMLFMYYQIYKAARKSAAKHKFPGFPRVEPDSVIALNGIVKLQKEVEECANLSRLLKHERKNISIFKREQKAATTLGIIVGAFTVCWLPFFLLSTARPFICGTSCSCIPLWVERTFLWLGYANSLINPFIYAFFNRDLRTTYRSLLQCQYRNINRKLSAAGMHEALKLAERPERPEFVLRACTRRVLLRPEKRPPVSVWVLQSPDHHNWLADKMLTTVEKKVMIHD
Sequence of histamine H3 receptor (Q9Y5N1 whole entry, species assumed): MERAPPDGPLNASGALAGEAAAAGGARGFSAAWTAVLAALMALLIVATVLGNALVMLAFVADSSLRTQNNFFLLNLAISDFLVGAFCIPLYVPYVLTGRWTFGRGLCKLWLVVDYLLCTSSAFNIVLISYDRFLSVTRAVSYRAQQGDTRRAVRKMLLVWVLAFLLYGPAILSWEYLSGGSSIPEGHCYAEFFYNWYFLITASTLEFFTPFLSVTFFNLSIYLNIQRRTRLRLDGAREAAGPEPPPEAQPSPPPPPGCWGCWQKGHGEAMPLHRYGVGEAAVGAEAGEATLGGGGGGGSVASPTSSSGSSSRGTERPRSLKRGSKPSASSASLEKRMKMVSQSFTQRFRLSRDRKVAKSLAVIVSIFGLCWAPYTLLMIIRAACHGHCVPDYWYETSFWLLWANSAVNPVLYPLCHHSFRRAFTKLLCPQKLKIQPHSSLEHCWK
Sequence of histamine H2 receptor (P25021 whole entry): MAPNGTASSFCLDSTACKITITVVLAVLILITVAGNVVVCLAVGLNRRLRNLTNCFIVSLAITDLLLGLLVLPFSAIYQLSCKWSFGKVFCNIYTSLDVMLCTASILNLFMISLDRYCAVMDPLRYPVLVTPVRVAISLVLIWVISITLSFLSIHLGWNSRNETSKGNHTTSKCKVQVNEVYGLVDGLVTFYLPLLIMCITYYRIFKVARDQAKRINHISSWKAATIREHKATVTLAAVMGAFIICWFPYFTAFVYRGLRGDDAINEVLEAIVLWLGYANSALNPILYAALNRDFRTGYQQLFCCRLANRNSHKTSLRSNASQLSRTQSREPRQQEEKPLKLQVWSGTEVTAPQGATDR
Sequence of Adrenergic α2A (P08913 whole entry): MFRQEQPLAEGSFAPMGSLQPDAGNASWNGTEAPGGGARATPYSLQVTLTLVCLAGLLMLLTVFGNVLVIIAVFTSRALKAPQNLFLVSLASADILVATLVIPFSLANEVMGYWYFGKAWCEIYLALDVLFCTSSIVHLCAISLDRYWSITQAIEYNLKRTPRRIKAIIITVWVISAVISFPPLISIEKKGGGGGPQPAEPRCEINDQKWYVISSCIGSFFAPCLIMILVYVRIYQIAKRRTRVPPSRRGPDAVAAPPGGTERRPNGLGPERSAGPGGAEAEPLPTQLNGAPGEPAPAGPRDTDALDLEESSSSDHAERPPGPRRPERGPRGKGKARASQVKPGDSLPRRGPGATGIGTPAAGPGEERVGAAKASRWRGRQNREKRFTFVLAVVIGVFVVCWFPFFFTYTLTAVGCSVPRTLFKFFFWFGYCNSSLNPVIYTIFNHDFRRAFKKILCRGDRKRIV
Sequence of hERG channel (Q12809 whole entry): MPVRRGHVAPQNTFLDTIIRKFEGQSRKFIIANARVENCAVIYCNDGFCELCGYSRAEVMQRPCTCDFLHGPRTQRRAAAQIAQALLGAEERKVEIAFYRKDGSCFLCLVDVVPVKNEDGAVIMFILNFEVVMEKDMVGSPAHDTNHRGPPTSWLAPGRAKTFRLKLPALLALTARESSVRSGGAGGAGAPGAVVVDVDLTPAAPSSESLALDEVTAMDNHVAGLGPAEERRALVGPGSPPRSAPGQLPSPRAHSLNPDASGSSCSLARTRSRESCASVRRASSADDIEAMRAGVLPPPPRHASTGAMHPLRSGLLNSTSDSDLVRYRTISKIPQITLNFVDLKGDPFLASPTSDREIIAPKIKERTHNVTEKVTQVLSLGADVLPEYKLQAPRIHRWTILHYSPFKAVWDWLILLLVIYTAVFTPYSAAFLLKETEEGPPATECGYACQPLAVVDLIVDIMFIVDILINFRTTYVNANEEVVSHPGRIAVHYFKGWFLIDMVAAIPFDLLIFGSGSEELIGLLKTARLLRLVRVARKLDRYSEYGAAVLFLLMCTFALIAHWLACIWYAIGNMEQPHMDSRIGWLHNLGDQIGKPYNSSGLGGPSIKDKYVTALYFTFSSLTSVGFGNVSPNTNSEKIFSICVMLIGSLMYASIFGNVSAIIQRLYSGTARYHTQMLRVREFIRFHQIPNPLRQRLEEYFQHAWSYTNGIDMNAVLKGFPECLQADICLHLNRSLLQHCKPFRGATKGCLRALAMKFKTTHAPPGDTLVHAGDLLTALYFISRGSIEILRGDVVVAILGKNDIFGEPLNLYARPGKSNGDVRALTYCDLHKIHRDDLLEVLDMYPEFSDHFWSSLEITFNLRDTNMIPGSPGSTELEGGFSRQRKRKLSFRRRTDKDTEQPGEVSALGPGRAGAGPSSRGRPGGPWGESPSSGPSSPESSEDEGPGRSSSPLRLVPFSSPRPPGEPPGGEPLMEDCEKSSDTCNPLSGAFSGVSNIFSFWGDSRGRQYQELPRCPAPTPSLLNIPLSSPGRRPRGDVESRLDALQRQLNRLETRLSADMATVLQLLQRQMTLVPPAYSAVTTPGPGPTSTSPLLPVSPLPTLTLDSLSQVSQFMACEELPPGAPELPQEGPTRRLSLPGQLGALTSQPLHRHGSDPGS
Sequence of Adrenergic α1B (P35368 whole entry): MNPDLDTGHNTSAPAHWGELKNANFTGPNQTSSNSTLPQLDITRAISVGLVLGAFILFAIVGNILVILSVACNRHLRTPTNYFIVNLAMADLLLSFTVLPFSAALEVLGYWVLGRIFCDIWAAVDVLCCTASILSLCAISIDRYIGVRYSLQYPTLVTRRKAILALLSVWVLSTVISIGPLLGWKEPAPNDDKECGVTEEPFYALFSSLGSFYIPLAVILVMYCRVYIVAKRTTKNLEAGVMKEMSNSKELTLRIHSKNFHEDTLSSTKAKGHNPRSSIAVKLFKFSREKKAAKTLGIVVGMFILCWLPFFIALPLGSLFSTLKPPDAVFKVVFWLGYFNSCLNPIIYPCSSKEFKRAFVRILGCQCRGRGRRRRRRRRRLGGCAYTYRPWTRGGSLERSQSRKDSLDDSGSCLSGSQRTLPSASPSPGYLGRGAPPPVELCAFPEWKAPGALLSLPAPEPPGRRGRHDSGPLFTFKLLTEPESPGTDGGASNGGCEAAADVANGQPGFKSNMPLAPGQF
Sequence of CYP3A4 (P08684 whole entry): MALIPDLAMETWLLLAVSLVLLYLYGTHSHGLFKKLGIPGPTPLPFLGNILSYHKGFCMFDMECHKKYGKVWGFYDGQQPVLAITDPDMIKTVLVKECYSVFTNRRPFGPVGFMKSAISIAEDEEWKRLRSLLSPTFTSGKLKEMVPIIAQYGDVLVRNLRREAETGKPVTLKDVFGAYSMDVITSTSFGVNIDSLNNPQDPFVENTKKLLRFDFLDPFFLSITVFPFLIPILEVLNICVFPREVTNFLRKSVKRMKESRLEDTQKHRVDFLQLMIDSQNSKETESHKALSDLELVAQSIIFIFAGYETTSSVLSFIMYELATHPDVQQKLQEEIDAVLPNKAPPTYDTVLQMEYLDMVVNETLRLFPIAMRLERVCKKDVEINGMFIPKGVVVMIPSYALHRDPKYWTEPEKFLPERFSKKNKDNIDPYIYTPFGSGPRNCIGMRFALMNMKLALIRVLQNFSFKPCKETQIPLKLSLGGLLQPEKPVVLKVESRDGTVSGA
Sequence of dopamine transporter (Q01959 whole entry): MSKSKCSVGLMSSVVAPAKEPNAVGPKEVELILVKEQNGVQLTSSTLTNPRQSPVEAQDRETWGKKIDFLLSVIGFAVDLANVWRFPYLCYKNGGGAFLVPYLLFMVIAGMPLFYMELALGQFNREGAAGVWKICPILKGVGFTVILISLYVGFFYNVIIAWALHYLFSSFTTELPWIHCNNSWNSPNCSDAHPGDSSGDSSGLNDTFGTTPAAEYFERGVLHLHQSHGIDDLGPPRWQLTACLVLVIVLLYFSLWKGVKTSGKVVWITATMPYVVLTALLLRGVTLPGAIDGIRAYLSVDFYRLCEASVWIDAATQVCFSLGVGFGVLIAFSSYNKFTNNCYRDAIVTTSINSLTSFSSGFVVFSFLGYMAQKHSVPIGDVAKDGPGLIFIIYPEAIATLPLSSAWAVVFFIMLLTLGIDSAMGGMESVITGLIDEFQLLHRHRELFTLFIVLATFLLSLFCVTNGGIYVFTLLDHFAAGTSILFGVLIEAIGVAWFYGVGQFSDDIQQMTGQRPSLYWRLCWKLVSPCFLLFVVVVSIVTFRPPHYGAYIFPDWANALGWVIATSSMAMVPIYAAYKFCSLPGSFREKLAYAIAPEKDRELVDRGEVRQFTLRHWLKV

For `Cc1ccc2c(c1)c1c(n2CCc2ccccc2)CCN(C)C1` [AVN-101, 2,8-dimethyl-5-penethyl-2,3,4,5-tetra-hydro-1h-pyrido[[4,3-B]]indole hydrochloride], the Fabs ([1]; IP 5 mg/kg) was 26.3%, the Fabs ([1]; PO 5 mg/kg) was 8.5% and the Cmax ([1]; ip) was 278 ng/mL. For the same compound, the Tmax ([1]; ip) was 5 min, the half-life ([1]; ip) was 2.94 h and the k el ([1]; ip) was 6.5e-05 s⁻¹. For the same compound, the AUC ([1]; ip, AUC0 ⟶240, IP 5 mg/kg) was 1900 ng·h/mL, the AUC ([1]; ip, AUC0 ⟶∞, IP 5 mg/kg) was 2830 ng·h/mL and the Cmax ([1]; iv) was 847 ng/mL. It also gave a Tmax ([1]; iv) of 5 min, a half-life ([1]; iv) of 0.958 h and a k el ([1]; iv) of 0.000202 s⁻¹. For the same compound, the AUC ([1]; iv, AUC0 ⟶240, IV 5 mg/kg) was 721 ng·h/mL, the AUC ([1]; iv, AUC0 ⟶∞, IV 5 mg/kg) was 7530 ng·h/mL and the Cmax ([1]; po) was 50 ng/mL. The Tmax ([1]; po) was 5 min, the half-life ([1]; po) was 1.95 h and the k el ([1]; po) was 9.83e-05 s⁻¹. For the same compound, the AUC ([1]; po, AUC0 ⟶240, PO 5 mg/kg) was 614 ng·h/mL, the AUC ([1]; po, AUC0 ⟶∞, PO 5 mg/kg) was 810 ng·h/mL and the Ki [2] was 9.4 nM. For the same compound, the Ki [3] was 89 nM, the “concentration in Blood” value ([4]; 4 h after IV 5 mg/kg) was 360 ± 10 ng/mL and the “concentration in Brain” value ([4]; 4 h after IV 5 mg/kg) was 9440 ± 360 ng/mL. For the same compound, the “concentration in Heart” value ([4]; 4 h after IV 5 mg/kg) was 9240 ± 230 ng/mL, the “concentration in Kidneys” value ([4]; 4 h after IV 5 mg/kg) was 6500 ± 200 ng/mL and the “concentration in Liver” value ([4]; 4 h after IV 5 mg/kg) was 5300 ± 160 ng/mL. The “concentration in Lungs” value ([4]; 4 h after IV 5 mg/kg) was 8960 ± 110 ng/mL, the “concentration in Spleen” value ([4]; 4 h after IV 5 mg/kg) was 5940 ± 150 ng/mL and the “concentration in Blood” value ([4]; 4 h after PO 10 mg/kg) was 460 ± 10 ng/mL. For the same compound, the “concentration in Brain” value ([4]; 4 h after PO 10 mg/kg) was 6240 ± 240 ng/mL, the “concentration in Heart” value ([4]; 4 h after PO 10 mg/kg) was 3280 ± 150 ng/mL and the “concentration in Kidneys” value ([4]; 4 h after PO 10 mg/kg) was 4700 ± 220 ng/mL. For the same compound, the “concentration in Liver” value ([4]; 4 h after PO 10 mg/kg) was 3780 ± 130 ng/mL, the “concentration in Lungs” value ([4]; 4 h after PO 10 mg/kg) was 3200 ± 230 ng/mL and the “concentration in Spleen” value ([4]; 4 h after PO 10 mg/kg) was 3740 ± 150 ng/mL. For the same compound, the “accumulation in brain higher than in blood” value ([4]; IV) was 26 fold, the “accumulation in brain higher than in blood” value ([4]; PO) was 13 fold and the “IV/PO, normalized, Kidneys” value ([4]; normalized by dose) was 2.77. For the same compound, the “IV/PO, normalized, Spleen” value ([4]; normalized by dose) was 3.18, the “Organ bioavailability, Blood” value ([4]; rat, in vivo) was 63.9% and the “Organ bioavailability, Brain” value ([4]; rat, in vivo) was 33.0%. For the same compound, the “Organ bioavailability, Heart” value ([4]; rat, in vivo) was 17.7%, the “Organ bioavailability, Kidneys” value ([4]; rat, in vivo) was 36.2% and the “Organ bioavailability, Liver” value ([4]; rat, in vivo) was 35.6%. For the same compound, the “Organ bioavailability, Lungs” value ([4]; rat, in vivo) was 17.9%, the “Organ bioavailability, Spleen” value ([4]; rat, in vivo) was 31.5% and the IC50 [5] was 0.28 nM. For the same compound, the “affinity higher than SB-742457” value [5] was ~4 orders of magnitude, the Ki [6] was 0.41 to 3.6 nM and the “decrease in immobility time” value [7] was “comparable to that observed with either Fluoxetine or Desipramine”. For the same compound, the “time spent in the central area” value [8] was “significant anxiolytic effect”, the signs of toxicity [9] was “No signs of toxicity” and the binding [10] was “totally inactive; also recorded: does not bind”. The “binding to blood cells” value ([11]; IV 2 mg/kg, 5 min after injection) was “low binding capacity”, the Vss_obs ([11]; Plasma, IV 2 mg/kg) was 11.6136 L/kg and the AUC(0-inf) [11, 18] was 31.7 ng·h/mL. The AUC(0-t) [11, 18] was 25.3 ng·h/mL, the Cmax [11, 18] was 11 ng/mL and the half-life [11, 18] was 1.62 h. It also gave a k el [11, 18] of 0.000118 s⁻¹, an AUC(0-inf) [11, 19] of 8960 ng·h/mL and an AUC(0-t) [11, 19] of 8000 ng·h/mL. The Cmax [11, 19] was 4660 ng/mL, the Tmax [11, 19] was 4.8 min and the half-life [11, 19] was 1.26 h. The k el [11, 19] was 0.000153 s⁻¹, the AUC(0-inf) [11, 20] was 522 ng·h/mL and the AUC(0-t) [11, 20] was 376 ng·h/mL. The C0 [11, 20] was 308 ng/mL, the Cmax [11, 20] was 274 ng/mL and the Tmax [11, 20] was 4.98 min. For the same compound, the Vd [11, 20] was 13.2 L/kg, the clearance [11, 20] was 63.9 mL/min/kg and the half-life [11, 20] was 2.39 h. For the same compound, the k el [11, 20] was 8e-05 s⁻¹, the binding [12] was “does not bind” and the binding [13] was “does not bind”. The “anxiolytic effect (open/closed arm time and visits, defecations)” value [14] was “clear anxiolytic effects”, the remaining at 0.5 h, 2 µM [15] was 2% and the AUC ([16]; 2 mg) was 0.0946 ± 0.0268 ng·h/mL. The Cmax ([16]; 2 mg) was 0.00579 ± 0.0029 ng/mL, the half-life ([16]; 2 mg) was 14.1 ± 10.2 h and the AUC ([16]; 4 mg) was 0.211 ± 0.0862 ng·h/mL. For the same compound, the half-life ([16]; 4 mg) was 8.15 ± 2.23 h, the AUC ([16]; 10 mg) was 0.462 ± 0.207 ng·h/mL and the Cmax ([16]; 10 mg) was 0.0537 ± 0.0318 ng/mL. The half-life ([16]; 10 mg) was 10.2 ± 2.55 h, the AUC ([16]; 20 mg) was 0.843 ± 0.333 ng·h/mL and the Cmax ([16]; 20 mg) was 0.0841 ± 0.0462 ng/mL. It also gave a half-life ([16]; 20 mg) of 8.18 ± 2.09 h, a Tmax ([16]; male) of roughly 1 h and a half-life ([16]; male) of 8 to 14 h. For the same compound, the “increase in the QT interval over vehicle” value [17] was no more than 10%.
